According to ChEMBL document CHEMBL4715780, “Biological evaluation of tetracationic compounds based on two 1,4-diazabicyclo[2.2.2]octane moieties connected by different linkers” (Bioorg Med Chem, 2016):
≈ marks a conversion by molar mass, not a printed value.

Key:
[1] = Cytotoxicity against human MCF7 cells assessed as reduction in cell viability measured after 24 hrs by MTT assay; format: cell-based
Method in brief: (§1)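 HEK293T or MCF-7 cells in IMDM with 10% FBS, seeded at 20,000 per well and grown overnight. Compounds at […] in fresh medium for 24 h at 37 °C, 5% CO₂. MTT then added for 4 h, precipitate dissolved overnight in SDS-HCl, absorbance read at 570 nm. Viability expressed relative to untreated cells, giving CC₅₀. Duplicate wells, at least two independent repeats.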

[2] = test system: Candida albicans; experiment: Antifungal activity against Candida albicans CEMTC 34 assessed as concentration required to inhibit visible growth by CLSI protocol based serial microdilution method; format: functional
Method in brief: (§2)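 Candida albicans grown in Sabouraud dextrose broth with two-fold serial compound dilutions from water stocks; final inoculum about 5 × 10⁵ CFU/mL. Incubated at 37 °C with orbital shaking (580 rpm). MIC is the lowest concentration preventing growth, by absorbance at 595 nm. MFC is the lowest concentration with no visible growth. Duplicates in two separate experiments.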

[3] = Cytotoxicity against HEK293T cells assessed as reduction in cell viability measured after 24 hrs by MTT assay; format: cell-based, HEK-293T; details: human; method in brief: as §1
[4] = Selectivity index, ratio of CC50 for HEK293T cells assessed as reduction in cell viability measured after 24 hrs by MTT assay to MIC for Candida albicans CEMTC 34 assessed as bacterial growth inhibition by CLSI protocol based serial microdilution method; format: toxicity; details: human, read-out: Selectivity Index
Method in brief: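 SI = CC₅₀ (HEK293T) / MIC. HEK293T cells were seeded at 20,000/well overnight, then exposed to 10–250 µg/mL in IMDM with 10% FBS for 24 h. MTT was added for 4 h, solubilised with SDS-HCl, and read at 570 nm; duplicates, ≥2 independent runs. MIC came from two-fold dilutions in Sabouraud dextrose broth at ~5 × 10⁵ CFU/mL, 37 °C with shaking, read at 595 nm, in duplicate.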

[5] = test system: Candida albicans; experiment: Antifungal activity against Candida albicans CEMTC 34 assessed as fungal growth inhibition by CLSI protocol based serial microdilution method; format: functional; method in brief: as §2
[6] = Cytotoxicity against MDCK cells assessed as cell death incubated for 48 hrs by MTT assay; format: cell-based, Canis lupus familiaris; details: dog
[7] = Selectivity index, ratio of CC50 for MDCK cells to EC50 for Influenza A virus (A/Puerto Rico/8/34 (H1N1)) infected in MDCK cells; format: toxicity, cell-based; details: dog, read-out: Ratio CC50/EC50
Method in brief: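 Ratio of CC₅₀ to EC₅₀, both in MDCK cells, with cytotoxicity run in parallel with the antiviral assay. EC₅₀ is the concentration halving virus production (0.3 log₁₀ EID₅₀ titre drop). It was obtained after 1 h compound pre-incubation, infection, 48 h at 37 °C, and hemagglutination read-out with 1% chicken erythrocytes.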

[8] = test system: Influenza A virus; experiment: Antiviral activity against Influenza A virus (A/Puerto Rico/8/34 (H1N1) infected in MDCK cells assessed as decrease in viral titer preincubated for 1 hr followed by viral infection and cultivated for 48 hrs followed by supernatant transferred to chicken erythrocyte for 1 hr followed by measuring ability to cause positive hemagglutination; format: functional, organism-based; details: A/Puerto Rico/8/1934(H1N1)
Method in brief: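 MDCK monolayers in MEM were pre-incubated with compound for 1 h at 37 °C, then infected with 10-fold virus dilutions (10⁻¹–10⁻⁶) and held 48 h at 37 °C, 5% CO₂. Supernatant was mixed with an equal volume of 1% chicken erythrocytes, 60 min at room temperature. Titre was taken from the highest dilution giving full agglutination (log₁₀ EID₅₀). Triplicate per concentration.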

[9] = test system: Enterococcus faecalis; experiment: Antibacterial activity against Enterococcus faecalis ATCC 51299 assessed as bacterial growth inhibition by CLSI protocol based serial microdilution method; format: functional
[10] = test system: Escherichia coli; experiment: Antibacterial activity against Escherichia coli ATCC 25922 assessed as concentration required to inhibit visible growth by CLSI protocol based serial microdilution method; format: functional
[11] = test system: Staphylococcus aureus; experiment: Antibacterial activity against […] Staphylococcus aureus ATCC 25923 assessed as bacterial growth inhibition by CLSI protocol based serial microdilution method; format: functional
[12] = test system: Salmonella typhimurium; experiment: Antibacterial activity against Salmonella enterica ATCC 14028 assessed as bacterial growth inhibition by CLSI protocol based serial microdilution method; format: functional, Salmonella enterica subsp. enterica serovar Typhimurium
[13] = test system: Proteus vulgaris; experiment: Antibacterial activity against Proteus vulgaris ATCC 6380 assessed as concentration required to inhibit visible growth by CLSI protocol based serial microdilution method; format: functional
[14] = test system: Citrobacter freundii; experiment: Antibacterial activity against Citrobacter freundii ATCC 8090 assessed as bacterial growth inhibition by CLSI protocol based serial microdilution method; format: functional
[15] = test system: Enterococcus faecalis; experiment: Antibacterial activity against Enterococcus faecalis ATCC 51299 assessed as concentration required to inhibit visible growth by CLSI protocol based serial microdilution method; format: functional
[16] = test system: Salmonella typhimurium; experiment: Antibacterial activity against Salmonella enterica ATCC 14028 assessed as concentration required to inhibit visible growth by CLSI protocol based serial microdilution method; format: functional, Salmonella enterica subsp. enterica serovar Typhimurium
[17] = test system: Staphylococcus aureus; experiment: Antibacterial activity against […] Staphylococcus aureus ATCC 25923 assessed as concentration required to inhibit visible growth by CLSI protocol based serial microdilution method; format: functional
[18] = test system: Citrobacter freundii; experiment: Antibacterial activity against Citrobacter freundii ATCC 8090 assessed as concentration required to inhibit visible growth by CLSI protocol based serial microdilution method; format: functional
[19] = test system: Pseudomonas aeruginosa; experiment: Antibacterial activity against Pseudomonas aeruginosa ATCC 9027 assessed as concentration required to inhibit visible growth by CLSI protocol based serial microdilution method; format: functional
[20] = test system: Proteus vulgaris; experiment: Antibacterial activity against Proteus vulgaris ATCC 6380 assessed as bacterial growth inhibition by CLSI protocol based serial microdilution method; format: functional
[21] = test system: Escherichia coli; experiment: Antibacterial activity against Escherichia coli ATCC 25922 assessed as bacterial growth inhibition by CLSI protocol based serial microdilution method; format: functional
[22] = test system: Pseudomonas aeruginosa; experiment: Antibacterial activity against Pseudomonas aeruginosa ATCC 9027 assessed as bacterial growth inhibition by CLSI protocol based serial microdilution method; format: functional

SMILES | MFC [2] [µg/mL] | MIC [5] [µg/mL] | CC50 at 48 h [6] [µg/mL] | selectivity ratio [7] | EC50 [8] [µg/mL] | MIC [9] [µg/mL] | MBC [10] [µg/mL] | MIC [11] [µg/mL] | MIC [12] [µg/mL] | MBC [13] [µg/mL] | MIC [14] [µg/mL] | MBC [15] [µg/mL] | MBC [16] [µg/mL] | MBC [17] [µg/mL] | MBC [18] [µg/mL] | MBC [19] [µg/mL] | MIC [20] [µg/mL] | MIC [21] [µg/mL] | MIC [22] [µg/mL] | further results
Clc1ccccc1C(c1ccccc1)(c1ccccc1)n1ccnc1 [CLOTRIMAZOLE] | 400 (≈ 1160 µM) | 400 (≈ 1160 µM) |  |  |  |  |  |  |  |  |  |  |  |  |  |  |  |  |  | CC50 at 24 h [1]: 5 µg/mL (≈ 14.5 µM); CC50 at 24 h [3]: 7 µg/mL (≈ 20.3 µM); selectivity ratio at 24 h [4]: < 1
CCOC(=O)C1=C[C@@H](OC(CC)CC)[C@H](NC(C)=O)[C@@H](N)C1 [OSELTAMIVIR] |  |  | 300 (≈ 960 µM) | 1000 | 0.3 (≈ 0.96 µM) |  |  |  |  |  |  |  |  |  |  |  |  |  |  | 
O=C(O)c1cn(C2CC2)c2cc(N3CCNCC3)c(F)cc2c1=O [CIPROFLOXACIN] |  |  |  |  |  |  |  |  |  |  |  |  |  |  |  |  |  |  |  | CC50 at 24 h [1]: 60 µg/mL (≈ 181 µM); CC50 at 24 h [3]: > 60 µg/mL
C#CCOCCCCCN(CC[N+]12CC[N+](CCCCCCCCCCCC)(CC1)CC2)CC[N+]12CC[N+](CCCCCCCCCCCC)(CC1)CC2.[Cl-].[Cl-].[Cl-].[Cl-] | 25 | 25 | 14.9 | 1 | 10 | 1.6 | 3.1 | 1.6 | 3.1 | > 100 | 3.1 | 3.1 | 3.1 | 3.1 | 3.1 | 12.5 | 100 | 3.1 | 6.3 | 
CCCCCCCCCCCC[N+]12CC[N+](CCCCCCCC[N+]34CC[N+](CCCCCCCCCCCC)(CC3)CC4)(CC1)CC2 | 12.5 | 6.3 | 4.5 | 2 | 2.2 | 1.6 | 3.1 | 0.6 | 3.1 | > 100 | 3.1 | 1.6 | 6.3 | 1.6 | 6.3 | 6.3 | 100 | 1.6 | 3.1 | 
CCCCCCCCCCCC[N+]12CC[N+](Cc3cccc(-c4ccccc4C[N+]45CC[N+](CCCCCCCCCCCC)(CC4)CC5)c3)(CC1)CC2 | 6.3 | 1.6 |  |  |  | 0.8 | 3.1 | 0.6 | 1.6 | 100 | 1.6 | 1.6 | 3.1 | 1.2 | 1.6 | 6.3 | 50 | 1.6 | 3.1 | 
CCCCCCCCCCCC[N+]12CC[N+](Cc3nnn(CCCCCN=[N+]=[N-])c3C[N+]34CC[N+](CCCCCCCCCCCC)(CC3)CC4)(CC1)CC2.[Cl-].[Cl-].[Cl-].[Cl-] | 12.5 | 12.5 | 12.9 | 3 | 4.2 | 1.6 | 3.1 | 1.6 | 1.6 | > 100 | 1.6 | 1.6 | 3.1 | 3.1 | 3.1 | 6.3 | 50 | 1.6 | 3.1 | 
CCCCCCCCCCCC[N+]12CC[N+](CCNCC[N+]34CC[N+](CCCCCCCCCCCC)(CC3)CC4)(CC1)CC2.[Cl-].[Cl-].[Cl-].[Cl-] | 12.5 | 12.5 | 7.7 | 4 | 2.2 | 0.8 | 3.1 | 0.6 | 1.6 | 50 | 3.1 | 1.6 | 3.1 | 12 | 3.1 | 6.3 | 50 | 16 | 1.6 | 
CCCCCCCCCCCC[N+]12CC[N+](Cc3nnn(CCCCC(=O)OC)c3C[N+]34CC[N+](CCCCCCCCCCCC)(CC3)CC4)(CC1)CC2.[Cl-].[Cl-].[Cl-].[Cl-] | 12.5 | 6.3 | 20.6 | < 2 | > 11 | 1.6 | 3.1 | 1.6 | 3.1 | > 100 | 1.6 | 3.1 | 3.1 | 3.1 | 3.1 | 12.5 | 100 | 3.1 | 6.3 | 
